Experimental data of several laboratories.

SMILES	cell line	effect on	mode	method	time	notes	IC50 [µM]
C(=C\c1c[nH]c2ccccc12)/c1cc(/C=C/c2cccs2)[nH]n1	CHO-K1	cell growth or viability	–	MTT	72 h	–	0.9
Cc1ccc2nc(-c3ccc([N+](=O)[O-])cc3)n(Cc3ccccc3Cl)c2c1	human Rhabdomyosarcoma cell	cell growth or viability	–	MTT	–	–	17.6
COc1ccccc1CCNCC(O)COc1cccc2[nH]c3ccccc3c12 (stereo not drawn)	NCI-H1299	cell growth or viability	–	CCK-8	72 h	–	15.2
O=C(/C=C(/C=C/c1cccnc1)NCCO)/C=C/c1cccnc1	CHO-K1	cell growth or viability	–	MTT	72 h	–	> 75
CCOc1ccc(-c2nc3ccccc3n2Cc2ccccc2)cc1	human Rhabdomyosarcoma cell	cell growth or viability	–	MTT	–	–	48.6
COc1cc(N2CCC(N3CCN(C)CC3)CC2)ccc1Nc1ncc(Cl)c(Nc2ccccc2S(=O)(=O)C(C)C)n1	Rh30	cell growth or viability	–	–	72 h	–	0.3
COc1cc(/C=C/C(=O)CC(=O)/C=C/c2ccc(O)c(OC)c2)ccc1O	CHO-K1	cell growth or viability	–	MTT	72 h	–	21.3
Brc1ccc(Nc2nc(NCc3ccccc3)nc(NCc3ccccc3)n2)cc1	SK-BR-3	cell growth or viability	–	SRB	72 h	–	20.4
COc1ccccc1/C=C/CNCC(O)COc1ccccc1 (stereo not drawn)	NCI-H1299	cell growth or viability	–	CCK-8	72 h	–	33.1
Cc1ccc2nc(-c3ccc(Cl)cc3)n(Cc3ccccc3)c2c1	human Rhabdomyosarcoma cell	cell growth or viability	–	MTT	–	–	4.83
O=C(/C=C(O)/C=C/c1ccccn1)/C=C/c1c[nH]c2ccccc12	CHO-K1	cell growth or viability	–	MTT	72 h	–	22.3
Cc1ncn2c(=O)n(C)nnc12	D54	cell growth or viability	–	resazurin	7 days	–	6
CC(C)CNC(=C\C(=O)/C=C/c1cccnc1)/C=C/c1cccnc1	CHO-K1	cell growth or viability	–	MTT	72 h	–	17.7
COc1ccccc1/C=C/CNCC(O)COc1cccc2ccccc12 (stereo not drawn)	NCI-H1299	cell growth or viability	–	CCK-8	72 h	–	19.8
O=C(/C=C(O)/C=C/c1cccs1)/C=C/c1c[nH]c2ccccc12	CHO-K1	cell growth or viability	–	SRB	72 h	–	11.1
CC(C)(C)Nc1c(-c2ccccc2N)nc2ccccn12	Vero	cell growth or viability	–	MTT	48 h	–	90
O=C(O)Cc1ccccc1Nc1c(Cl)cccc1Cl	RAW264.7	NO release	inhibitor	–	–	LPS-stimulated	54.7
NS(=O)(=O)OC[C@@H]1C[C@@H](n2ccc3c(N[C@H]4CCc5ccccc54)ncnc32)C[C@@H]1O	NCI-H1299	cell growth or viability	–	CCK-8	72 h	–	0.9
COc1ccc(-c2nc3ccccc3n2Cc2ccccc2)cc1OC	human Rhabdomyosarcoma cell	cell growth or viability	–	MTT	–	–	18.4
COc1cc(/C=C/c2cc(/C=C/c3ccncc3)[nH]n2)ccc1O	CHO-K1	cell growth or viability	–	SRB	72 h	–	41.8
COc1ccccc1/C=C/CNCC(O)COc1ccc2[nH]c3ccccc3c2c1 (stereo not drawn)	NCI-H1299	cell growth or viability	–	CCK-8	72 h	–	6.1
COc1cc(/C=C/C(=O)/C=C(O)/C=C/c2ccc[nH]2)ccc1O	CHO-K1	cell growth or viability	–	SRB	72 h	–	49
CC1CS(=O)(=O)CCN1/N=C/c1ccc([N+](=O)[O-])o1 (stereo not drawn)	RAW264.7	cell growth or viability	–	MTT	–	–	31
CC(=O)O[C@@]12CO[C@@H]1C[C@H](O)[C@@]1(C)C(=O)[C@H](O)C3=C(C)[C@@H](OC(=O)[C@H](O)[C@@H](NC(=O)OC(C)(C)C)c4ccccc4)C[C@@](O)([C@@H](OC(=O)c4ccccc4)[C@H]21)C3(C)C	MDA-MB-436	cell growth or viability	–	ATP luminescence	72 h	–	0.0037

SMILES	cell line	effect on	mode	method	time	notes	IC50 [µM]
O=C(/C=C(O)/C=C/c1cccnc1)/C=C/c1cccnc1	CHO-K1	cell growth or viability	–	MTT	72 h	–	7.2
O=C(Nc1nnc(-c2cc3ccccc3[nH]2)s1)c1cc2c([nH]c3ccccc32)c(-c2ccc(Cl)cc2)n1	HL-60	cell growth or viability	–	MTT	72 h	–	9.31
COc1cccc2c1C(=O)c1c(O)c3c(c(O)c1C2=O)C[C@@](O)(C(=O)CO)C[C@@H]3O[C@H]1C[C@H](N)[C@H](O)[C@H](C)O1	CHO-K1	cell growth or viability	–	MTT	72 h	–	1.4
COc1cc(/C=C/C(=O)/C=C(O)/C=C/c2ccccn2)ccc1O	CHO-K1	cell growth or viability	–	MTT	72 h	–	25.2
COc1ccccc1/C=C/CNCC(O)COc1ccc2c(c1)[nH]c1ccccc12 (stereo not drawn)	NCI-H1299	cell growth or viability	–	CCK-8	72 h	–	3.9
Cn1nnc2c(C(=O)N3CCCC3)ncn2c1=O	D54	cell growth or viability	–	resazurin	7 days	–	12
COc1cc(/C=C/C(=O)/C=C(O)/C=C/c2c[nH]c3ccccc23)ccc1O	CHO-K1	cell growth or viability	–	SRB	72 h	–	23.3
CC(C)C[C@H](NC(=O)[C@H](Cc1ccccc1)NC(=O)c1cnccn1)B(O)O	NCI-H1437	cell growth or viability	–	ATP luminescence	–	–	0.013
COCCNC(=C\C(=O)/C=C/c1cccnc1)/C=C/c1cccnc1	CHO-K1	cell growth or viability	–	MTT	72 h	–	45.1
Cc1ccc2nc(-c3ccccc3O)[nH]c2c1	human Rhabdomyosarcoma cell	cell growth or viability	–	MTT	48 h	–	6.76
COc1cc(/C=C/C(=O)/C=C(O)/C=C/c2ccncc2)ccc1O	CHO-K1	cell growth or viability	–	SRB	72 h	–	17.7
COc1ccccc1OCCNCC(O)COc1cccc2[nH]c3ccccc3c12 (stereo not drawn)	NCI-H1299	cell growth or viability	–	CCK-8	72 h	–	32.4
Cc1ccc2nc(-c3ccc(Cl)cc3)n(Cc3ccccc3Cl)c2c1	human Rhabdomyosarcoma cell	cell growth or viability	–	MTT	–	–	41
COc1cc(Nc2nccc(-c3cnn4nc(OC)ccc34)n2)cc(C(F)(F)F)c1	COR-L279	cell growth or viability	–	ATP luminescence	–	–	0.21
O=[N+]([O-])c1ccc(-c2nc3ccccc3[nH]2)cc1	human Rhabdomyosarcoma cell	cell growth or viability	–	MTT	48 h	–	23.4
Cn1nnc2c(-c3ccccc3)ncn2c1=O	D54	cell growth or viability	–	resazurin	7 days	–	7
COc1cc(C(=O)c2csc(-c3ccccc3)n2)cc(OC)c1OC	B16-F1	cell growth or viability	–	SRB	–	–	0.019
COCCCNC(=C\C(=O)/C=C/c1cccnc1)/C=C/c1cccnc1	CHO-K1	cell growth or viability	–	MTT	72 h	–	21.3
COc1cc2nccc(Oc3ccc(NC(=O)C4(C(=O)Nc5ccc(F)cc5)CC4)cc3)c2cc1OC	Rh30	cell growth or viability	–	–	72 h	–	5.9
Cn1c(-c2nnc(NC(=O)c3cc4c([nH]c5ccccc54)c(-c4ccccc4)n3)s2)cc2ccccc21	HL-60	cell growth or viability	–	MTT	72 h	–	33.2
O=[N+]([O-])c1ccc(-c2nc3cnccn3c2NC2CCCCC2)cc1	Vero	cell growth or viability	–	MTT	48 h	–	64
O=C(/C=C(/C=C/c1cccnc1)NCCCO)/C=C/c1cccnc1	CHO-K1	cell growth or viability	–	MTT	72 h	–	> 75
COc1cccc(-c2nc3ccc(C)cc3[nH]2)c1	human Rhabdomyosarcoma cell	cell growth or viability	–	MTT	48 h	–	22.3
CN(C)c1ccc(-c2nc3ccccn3c2NC(C)(C)C)cc1	Vero	cell growth or viability	–	MTT	48 h	–	87
